Measurements published in ChEMBL document CHEMBL3784946, “Antiviral Merosesquiterpenoids Produced by the Antarctic Fungus Aspergillus ochraceopetaliformis SCSIO 05702” (J Nat Prod, 2016).
Values after ≈ are worked out from the molar mass of the structure shown. Active and inactive are the calls of the source. No cut-off for these calls is given here.

Key:
[1] = system: Influenza A virus; test: Antiviral activity against Influenza A virus H1N1 infected in MDCK cells assessed as inhibition of virus-induced cytopathic effect after 48 hrs by crystal violet staining-based microplate reader analysis; type: functional, organism-based
How it was run: (§1)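 Confluent MDCK monolayers infected with influenza virus for 1 h at 37 °C. Virus was removed, and cells were kept in RPMI 1640 with 4 μg/mL trypsin plus graded compound concentrations for 48 h at 37 °C. Cells were then fixed in 4% formaldehyde and stained with 0.1% crystal violet, with absorbance read at 570 nm. IC50 is the concentration giving 50% […] at 48 h. Values are means of three independent experiments.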

[2] = system: Influenza A virus H3N2; test: Antiviral activity against Influenza A virus H3N2 infected in MDCK cells assessed as inhibition of virus-induced cytopathic effect after 48 hrs by crystal violet staining-based microplate reader analysis; type: functional, organism-based; how it was run: as §1
[3] = system: Staphylococcus aureus; test: Antibacterial activity against Staphylococcus aureus after 24 hrs by agar dilution method; type: functional
[4] = system: HT-29; test: Cytotoxicity against human HT-29 cells assessed as reduction in cell viability after 72 hrs by CCK8 assay; type: functional, cell-based
How it was run: (§2)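 Cells grown in RPMI or DMEM with 10% FBS and 1% penicillin/streptomycin at 37 °C under 5% CO2. Seeded at 400–800 cells/well and exposed to graded compound concentrations or solvent control for 72 h. Viability read by CCK-8 absorbance at 450 nm, and IC50 derived from dose–response curves.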

[5] = (§3) Cytotoxicity against human U937 cells assessed as reduction in cell viability after 72 hrs by CCK8 assay; type: functional, cell-based; conditions: U-937, 72 h; how it was run: as §2
[6] = system: A549; test: Cytotoxicity against human A549 cells assessed as reduction in cell viability after 72 hrs by CCK8 assay; type: functional, cell-based; how it was run: as §2
[7] = system: HL-60; test: Cytotoxicity against human HL60 cells assessed as reduction in cell viability after 72 hrs by CCK8 assay; type: functional, cell-based; how it was run: as §2
[8] = system: Mycobacterium tuberculosis; test: Antitubercular activity against Mycobacterium tuberculosis H37Ra assessed as growth inhibition at 100 ug/ml after 7 days by Alamar blue assay; type: functional, organism-based
How it was run: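 M. tuberculosis H37Ra exposed 7 days to material at 100 μg/mL (from 10 mg/mL DMSO stock; 1% v/v DMSO). Growth measured by Alamar Blue fluorescence, with inhibition expressed relative to bacteria-only controls.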

[9] = system: Escherichia coli; test: Antibacterial activity against Escherichia coli assessed as growth inhibition at 0.01 to 100 ug/ml after 24 hrs by agar dilution method; type: functional, organism-based
How it was run: (§4)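 Bacteria grown on LB agar plates at 37 °C. Samples were dissolved in DMSO and serially diluted 2-fold from 100 to 0.01 μg/mL. 5 μL of each dilution was loaded onto a 5 mm paper disk placed on the plate. After 24 h, inhibition zone diameters (mm) were recorded. MIC was the lowest concentration with no visible growth. Ciprofloxacin lactate served as positive control.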

[10] = system: Staphylococcus aureus; test: Antibacterial activity against Staphylococcus aureus assessed as growth inhibition at 0.01 to 100 ug/ml after 24 hrs by agar dilution method; type: functional, organism-based; how it was run: as §4
[11] = system: U-937; test: as §3; type: functional, cell-based; how it was run: as §2
[12] = Selectivity index, ratio of CC50 for MDCK cells to IC50 for Influenza A virus H3N2 infected in MDCK cells; type: functional
How it was run: (§5)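 SI calculated as CC50 divided by IC50, both from the CPE-inhibition assay on MDCK cells. The underlying values are means of three independent experiments.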

[13] = system: HeLa; test: Cytotoxicity against human HeLa cells assessed as reduction in cell viability after 72 hrs by CCK8 assay; type: functional, cell-based; how it was run: as §2
[14] = Cytotoxicity against MDCK cells after 48 hrs by crystal violet staining-based microplate reader analysis; type: cell-based, Canis lupus familiaris; conditions: dog
How it was run: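 CC50 taken from the CPE-inhibition assay format on MDCK cells, with crystal violet read-out. Values are means ± SD of three independent experiments.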

[15] = Selectivity index, ratio of CC50 for MDCK cells to IC50 for Influenza A virus H1N1 infected in MDCK cells; type: functional; how it was run: as §5
[16] = system: Mycobacterium tuberculosis; test: Antitubercular activity against Mycobacterium tuberculosis H37Ra after 7 days by Alamar blue assay; type: functional; conditions: 168 h
How it was run: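 M. tuberculosis H37Ra exposed 7 days to 2-fold dilution series from 100 μg/mL downward (10 mg/mL DMSO stock; 1% v/v DMSO at top). Growth measured by Alamar Blue fluorescence.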

Row | Structure (SMILES) | IC50 [1] | IC50 [2] | MIC [3] | IC50 ([4]; HT-29, 72 h) | IC50 [5] | Activity [4] | Activity [6] | Activity [7] | growth inhibition (GI) [8] | growth inhibition (GI) [9] | growth inhibition (GI) [10] | Activity [11] | Ratio CC50/IC50 [12] | Activity [13] | CC50 at 48 h [14] | Ratio CC50/IC50 [15] | MIC90 [16]
1 | CCOC(=O)C1=C[C@@H](OC(CC)CC)[C@H](NC(C)=O)[C@@H](N)C1 [OSELTAMIVIR] | 16.9 nM | 18.5 nM | – | – | – | – | – | – | – | – | – | – | – | – | – | – | –
2 | CC(O)C(=O)O.O=C(O)c1cn(C2CC2)c2cc(N3CCNCC3)c(F)cc2c1=O [CIPROFLOXACIN LACTATE] | – | – | 1.25 µg/mL | – | – | – | – | – | – | – | – | – | – | – | – | – | –
3 | CC(=O)O[C@H]1C(=O)[C@@]2(C)[C@H]([C@H](OC(=O)c3ccccc3)[C@]3(O)C[C@H](OC(=O)[C@H](O)[C@@H](NC(=O)c4ccccc4)c4ccccc4)C(C)=C1C3(C)C)[C@]1(OC(C)=O)CO[C@@H]1C[C@@H]2O [PACLITAXEL] | – | – | – | 3.04 nM | 1.66 nM | – | – | – | – | – | – | – | – | – | – | – | –
4 | CC[C@H]1O[C@@H]2O[C@H](/C=C/C=C\C=C\c3oc(=O)cc(OC)c3C)[C@H](O)[C@]2(C)[C@@]1(C)O | 230 nM | 660 nM | – | – | – | inactive | inactive | inactive | inactive | inactive | inactive | inactive | 0.81 | inactive | 540 nM | 2.35 | –
5 | Cc1oc(=O)c2c(c1C)O[C@@]1(C)[C@H](C2)[C@@H](C)[C@]2(O)CC(=O)C(C)(C)C(=O)[C@@]2(O)[C@H]1O | – | – | – | – | – | inactive | inactive | inactive | inactive | inactive | inactive | inactive | – | inactive | – | – | –
6 | NNC(=O)c1ccncc1 [ISONIAZID] | – | – | – | – | – | – | – | – | – | – | – | – | – | – | – | – | 2.04 µM (≈ 0.28 µg/mL)
7 | CO[C@H]1c2c(c(C)c(C)oc2=O)O[C@@]2(C)[C@H]1[C@@H](C)[C@]1(O)CC(=O)C(C)(C)C(=O)[C@@]1(O)[C@H]2O | > 20000 nM | 12200 nM | – | – | – | inactive | inactive | inactive | inactive | inactive | inactive | inactive | 1.71 | inactive | 20900 nM | – | –
8 | CC[C@H]1O[C@@H]2O[C@@H]3[C@H](O)[C@@H](/C=C/C=C/c4oc(=O)cc(OC)c4C)O[C@@H]3[C@]2(C)[C@@]1(C)O | – | – | – | – | – | inactive | inactive | inactive | inactive | inactive | inactive | inactive | – | inactive | – | – | –
9 | Cc1oc(=O)c2c(c1C)O[C@@]1(C)C(=C2)[C@@H](C)[C@]2(O)CC(=O)C(C)(C)C(=O)[C@@]2(O)[C@H]1O | – | – | – | – | – | inactive | inactive | inactive | inactive | inactive | inactive | inactive | – | inactive | – | – | –
10 | Cc1oc(=O)c2c(c1C)O[C@]1(C)[C@H](O)C[C@@]3(O)C(C)(C)C(=O)CC[C@]3(C)[C@H]1C2 | – | – | – | – | – | inactive | inactive | inactive | inactive | inactive | inactive | inactive | – | inactive | – | – | –
11 | Cc1oc(=O)c2c(c1C)O[C@@]1(C)[C@@H]([C@@H](C)[C@]3(O)CC(=O)C(C)(C)C(=O)[C@@]3(O)[C@H]1O)[C@H]2O | – | – | – | – | – | inactive | inactive | inactive | inactive | inactive | inactive | inactive | – | inactive | – | – | –
12 | CC[C@H]1O[C@@H]2O[C@H](/C=C/C=C/C=C/c3oc(=O)cc(OC)c3C)[C@H](O)[C@]2(C)[C@@]1(C)O | 540 nM | 840 nM | – | – | – | inactive | inactive | inactive | inactive | inactive | inactive | inactive | 0.29 | inactive | 240 nM | 0.44 | –
